Several values for one entry are separate records, joined by “and”; a condition that tells them apart may be missing. Identical values can stand only once. Marks after values point to notes of the source that are not given here.
Key:
[1] = test system: hamster oviduct (infundibulum); assay: Oocyte pickup rate assay, hamster oviduct explants in vitro; type: cell-based, golden hamster (Mesocricetus auratus); conditions: for Efficacy, Oocyte Pickup Rate: mean percentage of inhibition at the LOAEL
In short: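 Female golden hamsters were primed with 25 IU PMSG on estrous day 1 and 25 IU hCG on day 3, then killed with CO2 about 12 h later. On infundibulum explants, transit time of an oocyte-cumulus complex (OCC) along a fixed path was timed, 6–10 times each in EBSS-H/0.1% BSA control, one test dose (10-13–10-5 M screen; ANOVA), and recovery. The LOAEL was repeated to n = 4 infundibula, and efficacy was taken as mean % inhibition there.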

[2] = test system: hamster oviduct (infundibulum) cilia; assay: Ciliary beat frequency assay, hamster oviductal explants in vitro; type: cell-based, golden hamster (Mesocricetus auratus); conditions: for Efficacy, Ciliary Beat Frequency: mean percentage of inhibition at the LOAEL
[3] = test system: hamster oviduct infundibular smooth muscle; assay: Infundibular smooth muscle contraction assay, hamster oviduct explants in vitro; type: cell-based, golden hamster (Mesocricetus auratus); conditions: for LOAEL, Contraction Rate: lowest observable adverse effect level, hamster infundibulum in EBSS-H with 0.1% BSA, n = 4 infundibula; for Efficacy, Contraction Rate: mean percentage of inhibition at the LOAEL; for LOAEL, infundibular smooth muscle contraction: as stated in the abstract
rats = conditions: dose-dependent; cited from earlier work
female mice = conditions: due to effects on adrenal function; cited from earlier work
male rats = conditions: cited from earlier work
[4] = test system: chick chorioallantoic membrane (CAM); conditions: due to inhibition of DNA synthesis; cited from earlier work
[5] = lowest observable adverse effect level, hamster infundibulum in EBSS-H with 0.1% BSA, n = 4 infundibula
[6] = more inhibitory than pyridine, pyridine data ref 16

Cc1cnc(C)c(C)n1 [2,3,5-trimethylpyrazine]
Efficacy, Oocyte Pickup Rate [1]: 10%
LOAEL, Ciliary Beat Frequency [2, 5]: 10^-9 M
Efficacy, Ciliary Beat Frequency [2]: 18%
LOAEL, Contraction Rate [3]: 10^-9 M
Efficacy, Contraction Rate [3]: 58%

Cc1cnc(C)cn1 [2,5-dimethylpyrazine]
Efficacy, Oocyte Pickup Rate [1]: 10* %
Efficacy, Oocyte Pickup Rate ([1]; listed as 2,5-Dimethylpyrazine): 9.9%
Effect on uterine weight (rats): caused a decrease in uterine weight
LOAEL, Ciliary Beat Frequency [2, 5]: 10^-8 M
Efficacy, Ciliary Beat Frequency [2]: 34%
LOAEL, Contraction Rate [3]: 10^-9 M
Efficacy, Contraction Rate [3]: 40%
Effect on onset of puberty (female mice): delayed the onset of puberty

Cc1cncc(C)n1 [2,6-dimethylpyrazine]
LOAEL, oocyte pickup rate [1, 5]: 10^-9 M
Efficacy, Oocyte Pickup Rate [1]: 3.5% and 3** %
LOAEL, Ciliary Beat Frequency [2, 5]: 10^-6 M
Efficacy, Ciliary Beat Frequency [2]: 5** %
LOAEL, Contraction Rate [3]: 10^-7 M
Efficacy, Contraction Rate [3]: 85*** %
Efficacy, Contraction Rate ([3]; listed as 2,6-Dimethylpyrazine): 85%

CCc1cnccn1 [2-ethylpyrazine]
LOAEL, oocyte pickup rate ([1]; as stated in the abstract): 10 picomolar
Efficacy, Oocyte Pickup Rate [1]: 45* %
LOAEL, Ciliary Beat Frequency ([2]; as stated in the abstract): 1 picomolar
Efficacy, Ciliary Beat Frequency [2]: 3** %
LOAEL, infundibular smooth muscle contraction [3]: 1 picomolar
Efficacy, Contraction Rate [3]: 38%
Decrease of LOAEL in the smooth muscle contraction assay relative to pyrazine [3]: 1000 fold

COc1nccnc1C [2-methoxy-3-methylpyrazine]
Efficacy, Oocyte Pickup Rate [1]: 13%
LOAEL, Ciliary Beat Frequency [2, 5]: 10^-9 M
Efficacy, Ciliary Beat Frequency [2]: 18%
Efficacy, Contraction Rate [3]: 17** %
Efficacy, Contraction Rate ([3]; listed as 2-Methoxy-3-methylpyrazine): 17%

Cc1cnccn1 [2-methylpyrazine]
LOAEL, oocyte pickup rate ([1]; as stated in the abstract): 10 picomolar
Efficacy, Oocyte Pickup Rate [1]: 43* %
LOAEL, Ciliary Beat Frequency ([2]; as stated in the abstract): 1 picomolar
Efficacy, Ciliary Beat Frequency [2]: 11* %
LOAEL, infundibular smooth muscle contraction [3]: 10 picomolar
Efficacy, Contraction Rate [3]: 61** %
Decrease of LOAEL in the smooth muscle contraction assay relative to pyrazine [3]: 100 fold

Cc1cnc(C)c(S)n1 [3,6-dimethylpyrazine-2-thiol]
Effect on prostate and seminal vesicle weights (male rats): caused a decrease in prostate and seminal vesicle weights

c1cnccn1 [pyrazine]
LOAEL dose, oocyte pickup rate assay ([1]; LOAEL expressed in ppb for comparison with food levels): 4 ppb
LOAEL, oocyte pickup rate ([1]; as stated in the abstract): 10 picomolar
Efficacy, Oocyte Pickup Rate [1]: 29%
Inhibitory potency relative to pyridine, oocyte pickup rate [1, 6]: at least 1 million
LOAEL, Ciliary Beat Frequency ([2]; as stated in the abstract): 1 picomolar
Efficacy, Ciliary Beat Frequency [2]: 25%
Inhibitory potency relative to pyridine, ciliary beat frequency [2, 6]: at least 1 million
Effect on CAM and embryo growth [4]: inhibited both CAM and embryo growth at picomolar doses
LOAEL, infundibular smooth muscle contraction [3]: 1 nM
LOAEL, Contraction Rate [3]: 10^-9 M
Efficacy, Contraction Rate [3]: 40%
Inhibitory potency relative to pyridine, infundibular smooth muscle contraction [3, 6]: at least 1 million

Source: publication PMC428586 (Reproductive biology and endocrinology : RB&E, 2004)
